Data: ChEMBL document CHEMBL1154186, “Synthesis, kinase inhibitory potencies, and in vitro antiproliferative evaluation of new Pim kinase inhibitors” (J Med Chem, 2009)

Tests used:
[1] = molecular target: T1, Mitogen-activated protein kinase 15 (Homo sapiens) (UniProt Q8TD08); test: Inhibition of ERK8 assessed as residual enzyme activity at 10 uM relative to untreated control
T1 sequence (whole entry): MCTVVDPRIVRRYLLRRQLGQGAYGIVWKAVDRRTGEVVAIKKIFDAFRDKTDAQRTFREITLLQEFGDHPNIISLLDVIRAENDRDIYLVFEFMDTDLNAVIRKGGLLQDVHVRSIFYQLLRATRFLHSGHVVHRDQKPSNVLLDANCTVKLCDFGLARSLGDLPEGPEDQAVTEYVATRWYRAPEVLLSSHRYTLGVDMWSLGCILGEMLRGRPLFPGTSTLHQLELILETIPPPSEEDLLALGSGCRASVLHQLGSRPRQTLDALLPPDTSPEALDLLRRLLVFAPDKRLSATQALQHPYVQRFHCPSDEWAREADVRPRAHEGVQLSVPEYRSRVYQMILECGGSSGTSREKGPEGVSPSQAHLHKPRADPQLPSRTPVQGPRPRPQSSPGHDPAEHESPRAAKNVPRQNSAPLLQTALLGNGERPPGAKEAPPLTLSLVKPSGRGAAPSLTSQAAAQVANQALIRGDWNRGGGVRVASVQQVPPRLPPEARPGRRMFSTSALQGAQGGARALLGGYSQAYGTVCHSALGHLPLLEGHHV
How it was run: (§1)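 Radiometric filter-binding assay at 21 °C for 30 min. Mix: 50 mM Tris/HCl pH 7.5, 0.1 mM EGTA, 0.1% 2-mercaptoethanol, 10 mM Mg acetate and [γ-33P]ATP (800 cpm/pmol) at 5 µM. Stopped with orthophosphoric acid and spotted on P81. Compound at 10 µM; activity given as % remaining versus no-inhibitor control, duplicates. Kinases human full-length unless noted.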

[2] = molecular target: Ribosomal protein S6 kinase alpha-5 (Homo sapiens) (UniProt O75582); test: Inhibition of MSK1 assessed as residual enzyme activity at 10 uM relative to untreated control
Ribosomal protein S6 kinase alpha-5 (Homo sapiens), sequence (O75582 whole entry, looked up): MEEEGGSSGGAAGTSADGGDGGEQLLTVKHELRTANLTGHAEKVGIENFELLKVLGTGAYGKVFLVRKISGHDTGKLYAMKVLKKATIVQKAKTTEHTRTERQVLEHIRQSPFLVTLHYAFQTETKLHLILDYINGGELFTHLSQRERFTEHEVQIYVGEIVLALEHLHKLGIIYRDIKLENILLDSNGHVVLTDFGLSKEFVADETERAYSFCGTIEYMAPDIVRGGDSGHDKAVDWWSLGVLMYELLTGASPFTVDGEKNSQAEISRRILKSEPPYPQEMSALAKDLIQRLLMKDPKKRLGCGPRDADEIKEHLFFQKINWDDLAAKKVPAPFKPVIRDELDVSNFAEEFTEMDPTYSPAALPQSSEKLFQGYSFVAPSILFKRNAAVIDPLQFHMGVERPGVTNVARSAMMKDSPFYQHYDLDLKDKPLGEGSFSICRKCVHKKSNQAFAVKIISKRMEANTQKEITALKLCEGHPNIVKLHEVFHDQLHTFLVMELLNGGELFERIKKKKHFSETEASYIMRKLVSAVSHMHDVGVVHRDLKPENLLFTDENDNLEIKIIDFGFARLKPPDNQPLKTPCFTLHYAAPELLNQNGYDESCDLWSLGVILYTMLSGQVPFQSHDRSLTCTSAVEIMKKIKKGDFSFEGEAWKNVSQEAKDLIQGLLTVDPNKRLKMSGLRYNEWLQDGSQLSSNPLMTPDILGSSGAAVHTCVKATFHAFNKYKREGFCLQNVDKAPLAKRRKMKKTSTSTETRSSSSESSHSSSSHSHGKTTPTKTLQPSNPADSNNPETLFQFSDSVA

[3] = molecular target: MAP kinase-interacting serine/threonine-protein kinase 2 (Homo sapiens) (UniProt Q9HBH9); test: Inhibition of MNK2 assessed as residual enzyme activity at 10 uM relative to untreated control
MAP kinase-interacting serine/threonine-protein kinase 2 (Homo sapiens), sequence (Q9HBH9 whole entry, looked up): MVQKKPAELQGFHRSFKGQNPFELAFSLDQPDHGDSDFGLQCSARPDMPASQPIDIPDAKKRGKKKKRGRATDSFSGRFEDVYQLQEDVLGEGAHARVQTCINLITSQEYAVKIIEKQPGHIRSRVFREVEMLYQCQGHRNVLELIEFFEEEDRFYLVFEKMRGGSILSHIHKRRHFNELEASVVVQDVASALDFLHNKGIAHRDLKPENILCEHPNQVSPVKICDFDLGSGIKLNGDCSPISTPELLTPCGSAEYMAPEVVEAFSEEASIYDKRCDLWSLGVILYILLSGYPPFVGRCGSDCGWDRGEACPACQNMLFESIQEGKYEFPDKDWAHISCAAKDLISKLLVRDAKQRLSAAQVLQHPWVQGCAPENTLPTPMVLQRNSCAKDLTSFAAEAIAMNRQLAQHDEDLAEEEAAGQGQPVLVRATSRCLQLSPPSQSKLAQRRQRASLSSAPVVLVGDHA
How it was run: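 Assayed with [γ-33P]ATP at 50 µM and 10 mM Mg acetate in 50 mM Tris/HCl pH 7.5, 0.1 mM EGTA, 0.1% 2-mercaptoethanol, 30 min, 21 °C. Phosphoric acid stop, P81 filter capture. ERK2 and Lck are mouse; AMPK is rat. 10 µM compound; % activity remaining relative to control without inhibitor, duplicates.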

[4] = molecular target: T2, Aurora kinase C (Homo sapiens) (UniProt Q9UQB9); test: Inhibition of AURORA C assessed as residual enzyme activity at 10 uM relative to untreated control; how it was run: as §1
T2 sequence (whole entry): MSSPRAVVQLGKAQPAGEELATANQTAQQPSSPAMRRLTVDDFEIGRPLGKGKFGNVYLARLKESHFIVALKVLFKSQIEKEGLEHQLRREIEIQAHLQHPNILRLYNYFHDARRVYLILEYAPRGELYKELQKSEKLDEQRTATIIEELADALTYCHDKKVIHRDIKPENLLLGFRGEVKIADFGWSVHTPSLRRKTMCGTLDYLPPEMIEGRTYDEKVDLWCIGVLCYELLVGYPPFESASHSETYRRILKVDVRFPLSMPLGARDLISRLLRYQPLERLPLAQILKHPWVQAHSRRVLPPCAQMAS

[5] = molecular target: Serine/threonine-protein kinase PLK1 (Homo sapiens) (UniProt P53350); test: Inhibition of PLK1 assessed as residual enzyme activity at 10 uM relative to untreated control
Serine/threonine-protein kinase PLK1 (Homo sapiens), sequence (P53350 whole entry): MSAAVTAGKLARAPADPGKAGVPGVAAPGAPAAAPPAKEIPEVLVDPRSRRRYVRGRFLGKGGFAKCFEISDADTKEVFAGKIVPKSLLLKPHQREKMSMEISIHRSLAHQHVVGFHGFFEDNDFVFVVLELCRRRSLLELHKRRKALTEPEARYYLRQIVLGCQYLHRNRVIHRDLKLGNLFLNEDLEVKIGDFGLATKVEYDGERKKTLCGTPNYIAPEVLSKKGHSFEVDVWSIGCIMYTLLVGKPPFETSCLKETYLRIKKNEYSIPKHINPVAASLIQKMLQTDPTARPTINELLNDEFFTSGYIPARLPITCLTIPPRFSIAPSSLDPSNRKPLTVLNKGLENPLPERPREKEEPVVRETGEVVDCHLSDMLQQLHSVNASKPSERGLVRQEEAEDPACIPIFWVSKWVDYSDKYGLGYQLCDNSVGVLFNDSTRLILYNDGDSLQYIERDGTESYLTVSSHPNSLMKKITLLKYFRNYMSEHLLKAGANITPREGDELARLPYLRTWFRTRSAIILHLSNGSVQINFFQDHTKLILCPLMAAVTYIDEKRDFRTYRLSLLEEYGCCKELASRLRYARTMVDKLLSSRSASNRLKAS
How it was run: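 30 min at 21 °C in the presence of 10 µM inhibitor. Incorporation read after P81 filter capture. Reported as % activity remaining relative to control, duplicates.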

[6] = molecular target: Myosin light chain kinase, smooth muscle (Homo sapiens) (UniProt Q15746); test: Inhibition of smMLCK assessed as residual enzyme activity at 10 uM relative to untreated control
Myosin light chain kinase, smooth muscle (Homo sapiens), sequence (Q15746 whole entry): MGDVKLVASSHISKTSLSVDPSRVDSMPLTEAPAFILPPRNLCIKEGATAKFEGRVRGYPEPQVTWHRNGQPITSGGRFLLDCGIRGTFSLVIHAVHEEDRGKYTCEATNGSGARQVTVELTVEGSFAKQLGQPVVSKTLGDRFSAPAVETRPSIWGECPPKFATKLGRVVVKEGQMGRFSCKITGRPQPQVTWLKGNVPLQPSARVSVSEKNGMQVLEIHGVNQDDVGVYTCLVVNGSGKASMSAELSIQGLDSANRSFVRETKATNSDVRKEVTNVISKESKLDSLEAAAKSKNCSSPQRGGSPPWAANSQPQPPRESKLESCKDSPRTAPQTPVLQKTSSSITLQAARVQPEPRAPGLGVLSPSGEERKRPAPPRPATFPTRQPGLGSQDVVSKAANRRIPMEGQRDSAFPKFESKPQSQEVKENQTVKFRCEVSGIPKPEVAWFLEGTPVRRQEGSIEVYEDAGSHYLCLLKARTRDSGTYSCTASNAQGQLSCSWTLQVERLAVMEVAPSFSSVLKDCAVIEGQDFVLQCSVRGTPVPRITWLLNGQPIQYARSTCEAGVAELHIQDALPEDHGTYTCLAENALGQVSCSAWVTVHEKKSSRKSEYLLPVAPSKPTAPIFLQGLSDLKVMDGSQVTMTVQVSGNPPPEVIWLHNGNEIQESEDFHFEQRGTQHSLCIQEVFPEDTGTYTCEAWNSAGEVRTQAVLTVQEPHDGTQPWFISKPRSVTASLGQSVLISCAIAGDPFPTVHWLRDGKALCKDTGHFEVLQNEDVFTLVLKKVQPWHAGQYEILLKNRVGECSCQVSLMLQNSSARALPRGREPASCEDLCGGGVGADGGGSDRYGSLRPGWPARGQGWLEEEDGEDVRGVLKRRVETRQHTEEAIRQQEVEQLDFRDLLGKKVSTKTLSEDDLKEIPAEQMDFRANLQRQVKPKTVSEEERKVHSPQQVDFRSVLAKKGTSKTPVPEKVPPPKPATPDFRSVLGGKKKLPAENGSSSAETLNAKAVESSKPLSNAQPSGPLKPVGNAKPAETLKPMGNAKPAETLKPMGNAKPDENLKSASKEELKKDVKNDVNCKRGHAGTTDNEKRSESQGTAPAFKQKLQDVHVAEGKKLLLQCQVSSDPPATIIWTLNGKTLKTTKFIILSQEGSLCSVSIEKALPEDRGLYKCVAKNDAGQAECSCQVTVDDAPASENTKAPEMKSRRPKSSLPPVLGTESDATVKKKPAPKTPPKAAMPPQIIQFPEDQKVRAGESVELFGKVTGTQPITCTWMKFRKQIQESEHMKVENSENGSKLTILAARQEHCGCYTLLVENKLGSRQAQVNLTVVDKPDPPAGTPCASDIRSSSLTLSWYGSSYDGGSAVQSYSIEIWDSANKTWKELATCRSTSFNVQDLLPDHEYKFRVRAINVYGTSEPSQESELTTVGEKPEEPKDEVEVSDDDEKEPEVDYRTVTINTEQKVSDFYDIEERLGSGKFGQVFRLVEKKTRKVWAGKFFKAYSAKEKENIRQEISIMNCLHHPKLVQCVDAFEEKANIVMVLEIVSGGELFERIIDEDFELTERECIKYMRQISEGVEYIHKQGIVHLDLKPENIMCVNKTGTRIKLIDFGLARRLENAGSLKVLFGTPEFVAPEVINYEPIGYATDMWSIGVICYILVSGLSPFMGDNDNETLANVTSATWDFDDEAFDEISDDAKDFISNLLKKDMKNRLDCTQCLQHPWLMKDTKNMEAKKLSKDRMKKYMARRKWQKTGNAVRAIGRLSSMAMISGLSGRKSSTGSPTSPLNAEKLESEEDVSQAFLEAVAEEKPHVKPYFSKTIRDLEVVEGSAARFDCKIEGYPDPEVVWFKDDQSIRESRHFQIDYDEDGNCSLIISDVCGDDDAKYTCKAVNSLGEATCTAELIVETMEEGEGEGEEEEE

[7] = molecular target: Serine/threonine-protein kinase pim-3 (Homo sapiens) (UniProt Q86V86); test: Inhibition of Pim-3 assessed as residual enzyme activity at 10 uM relative to untreated control
[8] = molecular target: T3, Mitogen-activated protein kinase 13 (Homo sapiens) (UniProt O15264); test: Inhibition of p38delta assessed as residual enzyme activity at 10 uM relative to untreated control
T3 sequence (whole entry): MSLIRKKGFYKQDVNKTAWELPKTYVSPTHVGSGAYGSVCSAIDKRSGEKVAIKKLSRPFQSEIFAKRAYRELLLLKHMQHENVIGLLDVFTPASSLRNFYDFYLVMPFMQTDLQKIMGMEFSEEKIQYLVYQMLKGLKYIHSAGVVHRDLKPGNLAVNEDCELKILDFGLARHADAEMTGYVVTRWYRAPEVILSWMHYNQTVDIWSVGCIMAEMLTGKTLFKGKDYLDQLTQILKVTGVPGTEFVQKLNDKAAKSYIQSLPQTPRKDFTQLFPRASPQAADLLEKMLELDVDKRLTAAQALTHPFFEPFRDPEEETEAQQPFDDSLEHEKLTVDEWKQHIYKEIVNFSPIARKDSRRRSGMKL
How it was run: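 p38γ and p38δ MAPK run at 5 µM [γ-33P]ATP, and p38α at 50 µM, each with 10 mM Mg acetate. Buffer 50 mM Tris/HCl pH 7.5, 0.1 mM EGTA, 0.1% 2-mercaptoethanol. 10 µM compound, 30 min at 21 °C. P81 filter capture. Residual activity relative to control, duplicates.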

[9] = system: RSK1 (Rattus norvegicus); test: Inhibition of RSK1 assessed as residual enzyme activity at 10 uM relative to untreated control

Row | Activity [2] [%] | Activity [3] [%] | Activity [4] [%] | Activity [5] [%] | Activity [6] [%] | Activity [7] [%] | Activity [8] [%] | Activity [9] [%] | Structure (SMILES) | Activity [1] [%]
1 | 71 | 55 | 79 | 91 | 60 | – | – | – | O=Cc1c[nH]c2c1ccc1c3ccccc3[nH]c12 | 20
2 | 90 | 95 | 85 | 111 | 86 | 38 | 78 | 105 | c1ccc2c(c1)[nH]c1c2ccc2cc[nH]c21 | 55
3 | 94 | 103 | 99 | 105 | 82 | 29 | 89 | 99 | c1ccc2c(c1)[nH]c1c3cc[nH]c3ccc21 | 47
4 | 84 | 109 | 104 | 106 | 91 | 102 | 83 | 120 | O=Cc1c[nH]c2ccc3c4ccccc4[nH]c3c12 | 112
